Each structure is given as a SMILES string.

Experimental findings from ChEMBL document CHEMBL4330146, “Identification of α-Glucosidase Inhibitors in Machilus litseifolia by Combined Use of High-Resolution α-Glucosidase Inhibition Profiling and HPLC-PDA-HRMS-SPE-NMR” (J Nat Prod, 2019) are described below.

This assay can be described thus: Inhibition of yeast alpha-glucosidase pre-incubated for 10 mins followed by pNPG substrate addition and measured every 30 secs for 35 mins. More on the design: species or system Saccharomyces cerevisiae. The method in brief:
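S. cerevisiae α-glucosidase (enzyme solution 2.0 U/mL) in 100 mM phosphate buffer, pH 7.5, with NaN3. Serial DMSO dilutions, nine concentrations, in triplicate. Preincubated 10 min at 28 °C, then p-NPG added (substrate solution 10 mM). A405 read every 30 s for 35 min. Inhibition taken from rate slope versus enzyme–substrate blanks; IC50 from three-parameter curve fit.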
The compound `COc1ccc(-c2oc3cc(O)cc(O)c3c(=O)c2O[C@@H]2O[C@@H](C)[C@H](OC(=O)/C=C/c3ccc(O)cc3)[C@@H](O)[C@H]2OC(=O)/C=C/c2ccc(O)cc2)cc1` returned an IC50 of 26.9 µM.

With `COc1ccc(-c2oc3cc(O)cc(O)c3c(=O)c2O[C@@H]2O[C@@H](C)[C@H](OC(=O)/C=C\c3ccc(O)cc3)[C@@H](O)[C@H]2OC(=O)/C=C/c2ccc(O)cc2)cc1O`, the midpoint of inhibition, the IC50, lay at 28.2 µM.

Turning to `C[C@H]1O[C@H](O[C@H]2[C@H](O)[C@@H](O)[C@@H](O[C@H]3[C@H](O)[C@@H](O)C(O)O[C@@H]3CO)O[C@@H]2CO)[C@H](O)[C@@H](O)[C@@H]1N[C@H]1C=C(CO)[C@@H](O)[C@H](O)[C@H]1O` (some centres undefined) [ACARBOSE], half-maximal inhibition (IC50) required 266 µM. Under `C[C@@H]1O[C@@H](Oc2c(-c3ccc(O)cc3)oc3cc(O)cc(O)c3c2=O)[C@H](OC(=O)/C=C/c2ccc(O)cc2)[C@H](O)[C@H]1OC(=O)/C=C\c1ccc(O)cc1` stands 16.1 µM; under `COc1ccc(-c2oc3cc(O)cc(O)c3c(=O)c2O[C@@H]2O[C@@H](C)[C@H](OC(=O)/C=C\c3ccc(O)cc3)[C@@H](O)[C@H]2OC(=O)/C=C/c2ccc(O)cc2)cc1`, 6.8 µM. For the compound `C[C@@H]1O[C@@H](Oc2c(-c3ccc(O)cc3)oc3cc(O)cc(O)c3c2=O)[C@H](OC(=O)/C=C\c2ccc(O)cc2)[C@H](O)[C@H]1OC(=O)/C=C/c1ccc(O)cc1`, the half-inhibitory concentration (IC50) came out at 35.3 µM. This IC50 is about 5.2-fold higher than that of the compound before.

For `COc1ccc(-c2oc3cc(O)cc(O)c3c(=O)c2O[C@@H]2O[C@@H](C)[C@H](OC(=O)/C=C/c3ccc(O)cc3)[C@@H](O)[C@H]2OC(=O)/C=C\c2ccc(O)cc2)cc1`, it took 10.1 µM to reach half-maximal inhibition (IC50). Take `C[C@@H]1O[C@@H](Oc2c(-c3ccc(O)cc3)oc3cc(O)cc(O)c3c2=O)[C@H](OC(=O)/C=C/c2ccc(O)cc2)[C@H](O)[C@H]1OC(=O)/C=C/c1ccc(O)cc1`: the IC50 stood at 12.9 µM. This IC50 and that of the compound before are within 1.5-fold of each other.

On to `COc1ccc(-c2oc3cc(O)cc(O)c3c(=O)c2O[C@@H]2O[C@@H](C)[C@H](OC(=O)/C=C\c3ccc(O)cc3)[C@@H](O)[C@H]2OC(=O)/C=C\c2ccc(O)cc2)cc1`, for which the concentration for half-maximal inhibition (IC50) is 5.9 µM.

One may read the IC50 as the concentration at which inhibition is half-maximal.
